A short description of test [1]: DPPH free radical scavenging. The following applies: for DPPH radical scavenging % inhibition: at 100 μg/mL; for DPPH radical scavenging IC50: concentrations 100, 50, 25, 10 μg/mL, graphical method. The method, boiled down: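 DPPH (3.92 mg per 100 mL of 82% methanol) was combined with test compound at final 100, 50, 25 or 10 μg/mL and incubated 1 h at 25 °C in the dark. Absorbance at 517 nm. Scavenging % = […]. Triplicate, ascorbic acid positive control, IC50 obtained graphically.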

The target of test [2] is calf intestinal alkaline phosphatase (CIAP) (Bos taurus, UniProt P19111). Kind of test: Calf intestinal alkaline phosphatase inhibition assay. The class given is biochemical.
Chain of calf intestinal alkaline phosphatase (CIAP) (P19111 20-533): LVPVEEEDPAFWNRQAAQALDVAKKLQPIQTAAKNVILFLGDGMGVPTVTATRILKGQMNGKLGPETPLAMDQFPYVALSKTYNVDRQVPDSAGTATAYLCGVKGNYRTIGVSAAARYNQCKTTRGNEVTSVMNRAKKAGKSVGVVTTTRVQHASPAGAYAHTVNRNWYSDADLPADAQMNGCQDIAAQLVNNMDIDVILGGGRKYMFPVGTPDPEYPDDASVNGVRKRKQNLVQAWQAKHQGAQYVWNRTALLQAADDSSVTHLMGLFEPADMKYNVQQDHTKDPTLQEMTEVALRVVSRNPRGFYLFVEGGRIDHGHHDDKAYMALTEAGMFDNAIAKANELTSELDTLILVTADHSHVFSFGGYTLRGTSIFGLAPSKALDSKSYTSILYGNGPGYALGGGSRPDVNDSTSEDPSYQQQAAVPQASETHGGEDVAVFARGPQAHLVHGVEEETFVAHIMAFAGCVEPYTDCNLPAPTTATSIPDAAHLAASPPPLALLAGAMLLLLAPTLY

The values that follow come from paper PMC8892665 (ACS Omega, 2022).

Values joined by “and” are separate entries in the source; they are usually repeats but may differ in a detail not shown here. Equal values may be shown once.

As to `O=C1NC2=C(C(=O)N(c3nc4ccccc4[nH]3)C2)C(c2ccccc2O)N1` (stereo not shown) [4g, 6-(1H-Benzo[d]imidazol-2-yl)-4-(2-hydroxyphenyl)-3,4,6,7-tetrahydro-1H-pyrrolo[3,4-d]pyrimidine-2,5-dione], in test [1], the “DPPH radical scavenging % inhibition” value was 80% and 70–80%; the “DPPH radical scavenging IC50” value worked out at 0.75 µg/mL. The “alkaline phosphatase inhibitory activity (in words)” value in test [2] is “no inhibition”.

`O=C1NC2=C(C(=O)N(c3ccc(F)cc3)C2)C(c2ccc(O)cc2)N1` (stereo not shown) [3f, 6-(4-Fluorophenyl)-4-(4-hydroxyphenyl)-3,4,6,7-tetrahydro-1H-pyrrolo[3,4-d]pyrimidine-2,5-dione]: the “DPPH radical scavenging IC50” value in test [1] worked out at 2.86 µg/mL.

As to “6-(4-Hydroxyphenyl)-6-(2-nitrophenyl)-3,4,6,7-tetrahydro-1H-pyrrolo[3,4-d]pyrimidine-2,5-dione [3h]”, in test [1], the “DPPH radical scavenging % inhibition” value is “about 60%” and the “DPPH radical scavenging IC50” value was determined as 2.61 µg/mL. Also, the “alkaline phosphatase inhibitory activity (in words)” value in test [2] is on record as “moderate activity”.

`O=C1NC2=C(C(=O)N(Cc3ccccc3)C2)C(c2ccc(O)cc2)N1` (stereo not shown) [3a, 6-Benzyl-4-(4-hydroxyphenyl)-3,4,6,7-tetrahydro-1H-pyrrolo[3,4-d]pyrimidine-2,5-dione]: in test [1], the “DPPH radical scavenging % inhibition” value is “about 60%” and the “DPPH radical scavenging IC50” value worked out at 2.61 µg/mL. Also, the “alkaline phosphatase inhibitory activity (in words)” value in test [2] is “no inhibition”.

As to `O=C1NC2=C(C(=O)N(c3ccc(F)cc3)C2)C(c2ccccc2O)N1` (stereo not shown) [4f, 6-(4-Fluorophenyl)-4-(2-hydroxyphenyl)-3,4,6,7-tetrahydro-1H-pyrrolo[3,4-d]pyrimidine-2,5-dione], in test [1], the “DPPH radical scavenging % inhibition” value was “highest percent of inhibition” and the “DPPH radical scavenging IC50” value worked out at 0.48 µg/mL. Moreover, in test [2], the “alkaline phosphatase inhibitory activity (in words)” value is recorded as “low activities”.

Regarding “4-(4-Hydroxyphenyl)-6-(3-methoxyphenyl)-3,4,6,7-tetrahydro-1H-pyrrolo[3,4-d]pyrimidine-2,5-dione [3i]”, the “DPPH radical scavenging % inhibition” value in test [1] is reported as “less than 50%”. The “alkaline phosphatase inhibitory activity (in words)” value in test [2] is “no inhibition”.

For the compound `O=C1NC2=C(C(=O)N(c3nc4ccccc4[nH]3)C2)C(c2ccc(O)cc2)N1` (stereo not shown) [3g, 6-(1H-Benzo[d]imidazol-2-yl)-4-(4-hydroxyphenyl)-3,4,6,7-tetrahydro-1H-pyrrolo[3,4-d]pyrimidine-2,5-dione], the “DPPH radical scavenging IC50” value in test [1] was 1.85 µg/mL.

As for “4-(2-Hydroxyphenyl)-6-(2-methoxyphenyl)-3,4,6,7-tetrahydro-1H-pyrrolo[3,4-d]pyrimidine-2,5-dione [4i]”, in test [1], the “DPPH radical scavenging % inhibition” value is reported as “less than 50%”. The “alkaline phosphatase inhibitory activity (in words)” value in test [2] is listed as “good activity”.

For the compound `O=C1NC2=C(C(=O)N(Cc3ccccc3)C2)C(c2ccccc2O)N1` (stereo not shown) [4a, 6-Benzyl-4-(2-hydroxyphenyl)-3,4,6,7-tetrahydro-1H-pyrrolo[3,4-d]pyrimidine-2,5-dione], the “DPPH radical scavenging % inhibition” value in test [1] is reported as “less than 50%”.

For `O=C1NC2=C(C(=O)N(Cc3ccc(Cl)cc3)C2)C(c2ccccc2O)N1` (stereo not shown) [4c, 6-(4-Chlorobenzyl)-4-(2-hydroxyphenyl)-3,4,6,7-tetrahydro-1H-pyrrolo[3,4-d]pyrimidine-2,5-dione], the “DPPH radical scavenging % inhibition” value in test [1] is “less than 50%”. The “alkaline phosphatase inhibitory activity (in words)” value in test [2] was “no inhibition”.

As for `O=C1NC2=C(C(=O)N(Cc3ccc(Cl)cc3)C2)C(c2ccc(O)cc2)N1` (stereo not shown) [3c, 6-(4-Chlorobenzyl)-4-(4-hydroxyphenyl)-3,4,6,7-tetrahydro-1H-pyrrolo[3,4-d]pyrimidine-2,5-dione], in test [1], the “DPPH radical scavenging % inhibition” value was “less than 50%”. Besides, the “alkaline phosphatase inhibitory activity (in words)” value in test [2] was “low activities”.

With `O=C1NC2=C(C(=O)N(Cc3ccc(F)cc3)C2)C(c2ccc(O)cc2)N1` (stereo not shown) [3d, 6-(4-Fluorobenzyl)-4-(4-hydroxyphenyl)-3,4,6,7-tetrahydro-1H-pyrrolo[3,4-d]pyrimidine-2,5-dione], the “DPPH radical scavenging % inhibition” value in test [1] is reported as “less than 50%”.

On to `CCCCCCCCN1CC2=C(C1=O)C(c1ccc(O)cc1)NC(=O)N2` (stereo not shown) [3b, 4-(4-Hydroxyphenyl)-6-octyl-3,4,6,7-tetrahydro-1H-pyrrolo[3,4-d]pyrimidine-2,5-dione], for which the “DPPH radical scavenging IC50” value in test [1] worked out at 2.6 µg/mL.

As to “4-(4-Hydroxyphenyl)-6-(2-methoxyphenyl)-3,4,6,7-tetrahydro-1H-pyrrolo[3,4-d]pyrimidine-2,5-dione [3k]”, in test [1], the “DPPH radical scavenging % inhibition” value was “less than 50%”. Further, the “alkaline phosphatase inhibitory activity (in words)” value in test [2] is “low activities”.

Take “4-(2-Hydroxyphenyl)-6-(3-methoxyphenyl)-3,4,6,7-tetrahydro-1H-pyrrolo[3,4-d]pyrimidine-2,5-dione [4k]”: the “DPPH radical scavenging % inhibition” value in test [1] is recorded as “less than 50%”. For the same compound, the “alkaline phosphatase inhibitory activity (in words)” value in test [2] is recorded as “no inhibition”.

As for `CCCCCCCCN1CC2=C(C1=O)C(c1ccccc1O)NC(=O)N2` (stereo not shown) [4b, 4-(2-Hydroxyphenyl)-6-octyl-3,4,6,7-tetrahydro-1H-pyrrolo[3,4-d]pyrimidine-2,5-dione], the “DPPH radical scavenging IC50” value in test [1] is 2.731 µg/mL and 2.73 µg/mL.

Regarding `O=C1O[C@H]([C@@H](O)CO)C(O)=C1O` [ascorbic acid, reference compound], in test [1], the “DPPH radical scavenging % inhibition” value is recorded as 97% and the “DPPH radical scavenging IC50” value stood at 0.25 µg/mL.

`COc1ccc(N2CC3=C(C2=O)C(c2ccc(O)cc2)NC(=O)N3)cc1` (stereo not shown) [3j, 4-(4-Hydroxyphenyl)-6-(4-methoxyphenyl)-3,4,6,7-tetrahydro-1H-pyrrolo[3,4-d]pyrimidine-2,5-dione]: the “DPPH radical scavenging IC50” value in test [1] amounted to 2.48 µg/mL.

Turning to `O=C1NC2=C(C(=O)N(c3ccc(Cl)cc3)C2)C(c2ccccc2O)N1` (stereo not shown) [4e, 6-(4-Chlorophenyl)-4-(2-hydroxyphenyl)-3,4,6,7-tetrahydro-1H-pyrrolo[3,4-d]pyrimidine-2,5-dione], the “DPPH radical scavenging % inhibition” value in test [1] is 60%.

`O=C1NC2=C(C(=O)N(Cc3ccc(F)cc3)C2)C(c2ccccc2O)N1` (stereo not shown) [4d, 6-(4-Fluorobenzyl)-4-(2-hydroxyphenyl)-3,4,6,7-tetrahydro-1H-pyrrolo[3,4-d]pyrimidine-2,5-dione]: the “DPPH radical scavenging % inhibition” value in test [1] is “less than 50%”.

As to “4-(2-Hydroxyphenyl)-6-(2-nitrophenyl)-3,4,6,7-tetrahydro-1H-pyrrolo[3,4-d]pyrimidine-2,5-dione [4h]”, in test [1], the “DPPH radical scavenging % inhibition” value was “approximately 70%” and the “DPPH radical scavenging IC50” value is 1.72 µg/mL. The “alkaline phosphatase inhibitory activity (in words)” value in test [2] was “moderate activity”.

In the case of `COc1ccc(N2CC3=C(C2=O)C(c2ccccc2O)NC(=O)N3)cc1` (stereo not shown) [4j, 4-(2-Hydroxyphenyl)-6-(4-methoxyphenyl)-3,4,6,7-tetrahydro-1H-pyrrolo[3,4-d]pyrimidine-2,5-dione], in test [1], the “DPPH radical scavenging IC50” value amounted to 2.45 µg/mL. Besides, the “alkaline phosphatase inhibitory activity (in words)” value in test [2] was “low activities”.
